Source: PubChem (several laboratories)
Compounds with a hit are over-represented: about 2.2% of the library has one in this group of screens.
CendR NRP1 mod: alters CendR peptide binding to human NRP-1; O14786; FAM-RPARPAR peptide binding to NRP-1, fluorescence polarization; inhibition, % at 25 µM; 0.85% of 360,000 active; AID 602438;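 active = inhibition or corrected inhibition above about 18%, plus a signal ratio from 0.5 to 1.5, limit read from the data, passing the limit was not always enough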
ARFGAP1 inhibitor: inhibits rat ARF GTPase activating protein 1; inhibition, % at 16.5 µM; Q62848; 0.26% of 360,000 active; Arfgap1-stimulated ARF1 GTP hydrolysis, GDP FP detection;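 active = inhibition above a per-plate limit, mean inhibition of low control wells plus 3 SD, cut at about 25% in these data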
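Material: truncated rat Arfgap1 GAP domain; Incubation: compound-enzyme preincubation 20 min, reaction 120 min, detection 60 min, 25 °C; Read-out: percent inhibition of Arfgap1-stimulated GTP hydrolysis; Technique: FP, GDP Alexa 633 tracer displaced from anti-GDP antibody, 620/688 nm; Controls: No-Arfgap1 wells (100%) versus DMSO full-reaction wells (0%); Replication: single well per compound.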
ASAP1 GAP inh: blocks human ASAP1-stimulated Arf1 GTP hydrolysis | GDP FP detection | inhibition, % at 16.5 µM | 0.19% of 360,000 active; in the data active = inhibition above about 25%
V-ATPase pHluor: alters yeast V-ATPase proton transport; AID 504577; 0.37% of 350,000 active; S. cerevisiae, pHLuorin cytosolic pH fluorescence; response, % at 10 µM; in the data active = response mostly above about 7.3%, no sharp cut-off; inactive = mostly below about 5.4%; note: actives read high
Exocytosis inh: lytic granule exocytosis inhibition; TALL-104 LAMP-1 surface exposure, flow cytometry; cells stimulated with thapsigargin and PMA; inhibition, % at 10 µM; 0.66% of 360,000 active; AID 651702;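 active = inhibition above about 55%, limit read from the data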
ASAP1 inh confirm: confirmation of human ASAP1 inhibitors | 37% of 620 active | inhibition, % at 16.5 µM | ASAP1-stimulated Arf1 GTPase, GDP fluorescence polarization | shares compounds with ASAP1 GAP inh;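 active = mean inhibition over triplicates exceeds the hit threshold derived for the earlier primary screening run, cut at about 25% in these data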
Numbers stand for hits; . = inactive; / = no result given.

SMILES	CendR NRP1 mod	ARFGAP1 inhibitor	ASAP1 GAP inh	V-ATPase pHluor	Exocytosis inh	ASAP1 inh confirm
COCCNC(=S)N1C[C@H]2CON(C)[C@H]2C[C@H]1c1ccccc1Br	/	.	.	/	/	/
Fc1ccc(Nc2nc(-c3ccncc3)nc3ccccc23)cc1F	.	.	37.8	.	.	35.6
C/C(=N\NC(=O)Cc1ccc(Cl)cc1)c1cccc(NC(=O)c2cccnc2)c1	.	.	.	.	.	/
COc1ccc(Cc2nnc(NC(=O)c3ccccc3)s2)cc1OC	.	.	.	.	.	/
Cc1cc(C)n(CCc2nc(-c3ccc(-c4ccccc4)cc3)cs2)n1	.	.	.	.	.	/
O=C(c1ccc2ccccc2c1)c1c[nH]cc1-c1ccccc1	.	.	.	.	.	/
C=CCN(CC=C)CCOc1cc(C)ccc1[N+](=O)[O-]	.	.	25	.	.	.
Cc1cc(C)c2c(c1)NC(C(=O)O)C1CC=CC21 (centres undefined)	.	30	38	.	.	35
COc1ccc(/C=C2/Sc3ccc(C(=O)NCCCN4CCOCC4)cc3NC2=O)cc1OC	.	.	32	.	.	89
Cc1noc(C)c1COc1cccc(C(=O)OCC(=O)NC(=O)c2ccc(OC(F)F)cc2)c1	.	.	29.7	.	.	.
CC1=Nc2ccccc2N=C(NC(=O)CSC(=S)N2CCN(C)CC2)C1c1ccccc1 (centres undefined)	.	.	.	.	.	/
COc1nccc(Nc2ccccc2)c1C#N	.	.	28.4	.	.	.
O=P(NC1CCCCC1)(c1ccccc1)c1ccccc1	.	.	.	.	.	/
COc1ccc2c(c1)[C@@]1(OCCC=C[C@H]1C)C(=O)N2Cc1ccc(Br)cc1	/	.	.	/	/	/
Cc1ccccc1-n1ncc2c1CC(C)(C)CC2NC(=O)CSc1ccncc1 (centres undefined)	.	.	.	.	.	/
Cc1cc(C)cc(NC(=O)CSc2nc(CSc3ccc(Cl)cc3)cc(=O)[nH]2)c1	.	.	26	.	.	.
NC(=O)c1ncn([C@@H]2O[C@H](C(=O)Nc3ccc(C(=O)N4CCCCC4)cc3)[C@@H](O)[C@H]2O)n1	/	.	.	/	/	/
CCCc1nc2ccc(NC(C)=O)cc2c(=O)n1Cc1ccc(Cl)cc1	.	.	27.6	.	.	.
COC(=O)[C@]12C[C@H](CC(=O)N3CCN(C(=O)C4CC4)CC3)C(=O)N(CCC3=CCCCC3)C1=C[C@H](COCc1ccccc1)O[C@@H]2C	/	.	.	/	/	/
CCOC(=O)C1CCCN(C(=O)c2cccc(S(=O)(=O)N(Cc3ccccc3)c3ccccc3OC)c2)C1 (centres undefined)	.	.	29.3	.	.	.
CCOC(=O)C1CCN(c2nc(N)c3c(N)nc(SCC(=O)O)cc3c2C#N)CC1	.	38	41	.	.	25
CN(C)C(=O)CCc1ccc2c3c([nH]c2c1)[C@]1(C)[C@@H](C(=O)N2CCCCC2)C[C@H](CC(=O)NCC24CC5CC(CC(C5)C2)C4)C(=O)N1CC3	.	.	.	.	.	/
COC(=O)C(Cc1ccccc1)NC(=O)CCNC(=O)c1ccc(Br)cc1 (centres undefined)	.	.	.	.	.	/
O=C(COC(=O)c1ccc2c(c1)OCO2)NC1CCCCC1	.	.	.	.	.	/
Cc1cc(/C=N/NC(=O)Cn2c3ccccc3c(=O)c3ccccc32)c(C)n1-c1ccccc1	.	.	25	.	.	.
SMILES	CendR NRP1 mod	ARFGAP1 inhibitor	ASAP1 GAP inh	V-ATPase pHluor	Exocytosis inh	ASAP1 inh confirm
O=C1C=CC(=O)N1c1cccc2cccnc12	.	.	25	.	.	.
COc1ccc(CCC(=O)Nc2cc(Cl)ccc2N2CCN(C)CC2)cc1	/	.	.	/	/	/
CC(=O)N1C[C@@H](CN2C(=O)CCC2=O)[C@@H]2C[C@H]1c1ccccc1N2C	/	.	.	/	/	/
Cc1cc(C)c(C#N)c(SCc2cn3c(C)cccc3n2)n1	.	.	24.7	.	.	.
COC(=O)c1ccccc1NC1=C/C(=N\S(=O)(=O)c2cccs2)c2ccccc2C1=O	.	.	35.4	.	.	.
Cc1cc2c(sc3ccccc32)c(C)n1	.	.	.	.	.	/
Cn1cccc1Cc1nnc(SCC(=O)N2CCOCC2)n1-c1ccc(F)cc1	.	.	25	.	.	.
COc1ccc(-n2c(Cc3cccn3C)nnc2SCC(=O)N2CCOCC2)cc1	.	.	.	.	.	/
Nc1[nH]c(C(=O)c2ccccc2)c(-c2ccc(Cl)cc2)c1C(=O)c1c[nH]c2ccccc12	/	.	.	/	/	/
COc1ccc(Cn2c(C)c(CC(=O)Nc3ccc(Oc4cccnc4)c(C)c3)c3ccccc32)cc1	/	.	.	/	/	/
